Data on 24 compounds can be found in ChEMBL document CHEMBL1154792, “chi-Conopeptide pharmacophore development: toward a novel class of norepinephrine transporter inhibitor (Xen2174) for pain” (J Med Chem, 2009).

Each structure is given as a SMILES string. Activity calls are given as the source filed them. The calls are words filed in the database; no cut-off is given here. Where a SMILES comes first, the peptide text is derived from it. Bridges are numbered along the chain shown (N, C = ends). [ ]: non-standard residue; d: D form. Pro(3S-OH) = O=C(O)[C@H]1NCC[C@@H]1O; pGlu = O=C1CC[C@@H](C(=O)O)N1

Sodium-dependent noradrenaline transporter, sequence (P23975 whole entry): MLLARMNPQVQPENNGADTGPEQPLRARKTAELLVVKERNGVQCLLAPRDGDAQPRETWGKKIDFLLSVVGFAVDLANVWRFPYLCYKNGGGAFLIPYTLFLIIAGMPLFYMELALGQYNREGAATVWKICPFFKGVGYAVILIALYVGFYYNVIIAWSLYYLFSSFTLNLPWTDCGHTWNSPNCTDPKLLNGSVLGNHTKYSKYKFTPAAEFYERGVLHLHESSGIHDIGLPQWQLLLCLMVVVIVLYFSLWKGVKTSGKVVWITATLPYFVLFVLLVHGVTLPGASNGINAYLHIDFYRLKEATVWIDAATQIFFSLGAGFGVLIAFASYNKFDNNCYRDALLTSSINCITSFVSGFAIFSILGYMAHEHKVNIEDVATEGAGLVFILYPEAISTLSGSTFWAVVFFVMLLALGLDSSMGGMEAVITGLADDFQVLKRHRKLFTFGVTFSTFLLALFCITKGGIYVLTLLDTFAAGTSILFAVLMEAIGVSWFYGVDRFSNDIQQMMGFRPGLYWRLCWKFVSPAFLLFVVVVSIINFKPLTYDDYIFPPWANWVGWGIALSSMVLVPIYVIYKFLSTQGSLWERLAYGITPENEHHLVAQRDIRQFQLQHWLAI

The assay concerns the target Sodium-dependent noradrenaline transporter (Homo sapiens, UniProt P23975). The assay is described as follows: Displacement of [3H]nisoxetine from human NET expressed in COS7 cells. Type of assay: cell-based. As to conditions: COS-7. The procedure, abridged: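 Membranes from COS-7 cells transfected with human NET were incubated with [3H]nisoxetine (4.3 nM) with or without peptide (1 nM to 100 μM, triplicate) for 1 h at RT. Filter-retained radioactivity was counted by liquid scintillation, and values are given as pIC50. Data are means of 2–5 experiments in triplicate; peptide concentration was set by calibrated HPLC at 214 nm.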
(In general: Loss of bound radioactivity is the signal in a displacement assay; it reports binding, not function.)
As for `CC(C)C[C@@H]1NC(=O)[C@H](CCCCN)NC(=O)[C@H](Cc2ccc(O)cc2)NC(=O)CNC(=O)[C@@H]2CSSC[C@H](NC1=O)C(=O)N[C@@H](CCCNC(=N)N)C(=O)N1CC[C@H](O)[C@H]1C(=O)N[C@H](C(=O)O)CSSC[C@H](NC(=O)[C@@H](NC(=O)CNC(=O)[C@@H]1CCC(=O)N1)C(C)C)C(=O)N2`, the result was Active.
As for `CC(C)C[C@@H]1NC(=O)[C@H](CCCCN)NC(=O)[C@H](Cc2ccc(O)cc2)NC(=O)CNC(=O)[C@@H]2CSSC[C@H](NC1=O)C(=O)N[C@@H](Cc1ccccc1)C(=O)N1CC[C@H](O)[C@H]1C(=O)N[C@H](C(=O)O)CSSC[C@H](NC(=O)[C@@H](NC(=O)CNC(=O)[C@@H]1CCC(=O)N1)C(C)C)C(=O)N2` ([pGlu]GVCCGYKLCF[Pro(3S-OH)]C-OH; disulfide 4-13, 5-10), the entry is “Active”.
The entry for `CC(C)C[C@@H]1NC(=O)[C@H](CCCCN)NC(=O)[C@H](Cc2ccc(O)cc2)NC(=O)CNC(=O)[C@@H]2CSSC[C@@H](NC1=O)C(=O)N[C@@H](Cc1cnc[nH]1)C(=O)N1CC[C@H](O)[C@H]1C(=O)N[C@H](C(=O)O)CSSC[C@H](NC(=O)[C@@H](NC(=O)CNC(=O)[C@@H]1CCC(=O)N1)C(C)C)C(=O)N2` is “inactive”; for `CC(C)C[C@@H]1NC(=O)[C@H](CCCCN)NC(=O)[C@H](Cc2c[nH]c3ccccc23)NC(=O)CNC(=O)[C@@H]2CSSC[C@H](NC1=O)C(=O)N[C@@H](Cc1cnc[nH]1)C(=O)N1CC[C@H](O)[C@H]1C(=O)N[C@H](C(=O)O)CSSC[C@H](NC(=O)[C@@H](NC(=O)CNC(=O)[C@@H]1CCC(=O)N1)C(C)C)C(=O)N2` it is “inactive”.
As for `CC(C)C[C@@H]1NC(=O)[C@H](CCCCN)NC(=O)[C@H](Cc2ccccc2)NC(=O)CNC(=O)[C@@H]2CSSC[C@H](NC1=O)C(=O)N[C@@H](Cc1cnc[nH]1)C(=O)N1CC[C@H](O)[C@H]1C(=O)N[C@H](C(=O)O)CSSC[C@H](NC(=O)[C@@H](NC(=O)CNC(=O)[C@@H]1CCC(=O)N1)C(C)C)C(=O)N2` ([pGlu]GVCCGFKLCH[Pro(3S-OH)]C-OH; disulfide 4-13, 5-10), the result was inactive.
The entry for `CC(C)C[C@@H]1NC(=O)[C@H](CCCCN)NC(=O)[C@H](CCC(N)=O)NC(=O)CNC(=O)[C@@H]2CSSC[C@H](NC1=O)C(=O)N[C@@H](Cc1cnc[nH]1)C(=O)N1CC[C@H](O)[C@H]1C(=O)N[C@H](C(=O)O)CSSC[C@H](NC(=O)[C@@H](NC(=O)CNC(=O)[C@@H]1CCC(=O)N1)C(C)C)C(=O)N2` ([pGlu]GVCCGQKLCH[Pro(3S-OH)]C-OH; disulfide 4-13, 5-10) is “inactive”.
The entry for `CC(C)C[C@@H]1NC(=O)[C@H](CCCCN)NC(=O)[C@H](CO)NC(=O)CNC(=O)[C@@H]2CSSC[C@H](NC1=O)C(=O)N[C@@H](Cc1cnc[nH]1)C(=O)N1CC[C@H](O)[C@H]1C(=O)N[C@H](C(=O)O)CSSC[C@H](NC(=O)[C@@H](NC(=O)CNC(=O)[C@@H]1CCC(=O)N1)C(C)C)C(=O)N2` ([pGlu]GVCCGSKLCH[Pro(3S-OH)]C-OH; disulfide 4-13, 5-10) is “inactive”; for `CC(C)C[C@@H]1NC(=O)[C@H](CCCCN)NC(=O)[C@H](Cc2ccc(O)cc2)NC(=O)CNC(=O)[C@@H]2CSSC[C@H](NC1=O)C(=O)N[C@@H](Cc1ccc(O)cc1)C(=O)N1CC[C@H](O)[C@H]1C(=O)N[C@H](C(=O)O)CSSC[C@H](NC(=O)[C@@H](NC(=O)CNC(=O)[C@@H]1CCC(=O)N1)C(C)C)C(=O)N2` ([pGlu]GVCCGYKLCY[Pro(3S-OH)]C-OH; disulfide 4-13, 5-10) it is “Active”.
Turning to `CC(C)C[C@@H]1NC(=O)[C@H](CCCCN)NC(=O)[C@H](CC2CCCCC2)NC(=O)CNC(=O)[C@@H]2CSSC[C@H](NC1=O)C(=O)N[C@@H](Cc1cnc[nH]1)C(=O)N1CC[C@H](O)[C@H]1C(=O)N[C@H](C(=O)O)CSSC[C@H](NC(=O)[C@@H](NC(=O)CNC(=O)[C@@H]1CCC(=O)N1)C(C)C)C(=O)N2`, the outcome was inactive.
The entry for `CC(C)C[C@@H]1NC(=O)[C@H](CCCCN)NC(=O)[C@H](Cc2ccc(O)cc2)NC(=O)CNC(=O)[C@@H]2CSSC[C@H](NC1=O)C(=O)N[C@@H](Cc1cnc[nH]1)C(=O)N1CC[C@H](O)[C@H]1C(=O)N[C@@H](C(=O)O)CSSC[C@@H](NC(=O)[C@@H](NC(=O)CNC(=O)[C@@H]1CCC(=O)N1)C(C)C)C(=O)N2` is “Active”; for `CC(C)[C@H](NC(=O)CNC(=O)[C@@H]1CCC(=O)N1)C(=O)N[C@H]1CSSC[C@@H](C(=O)O)NC(=O)[C@@H]2[C@@H](O)CCN2C(=O)[C@H](Cc2cnc[nH]2)NC(=O)[C@@H]2CSSC[C@H](NC1=O)C(=O)NCC(=O)N[C@@H](Cc1ccc(O)cc1)C(=O)N[C@@H](CCCCN)C(=O)N[C@@H](C(C)C)C(=O)N2` ([pGlu]GVCCGYKVCH[Pro(3S-OH)]C-OH; disulfide 4-13, 5-10) it is “inactive”; for `COc1ccc(C[C@@H]2NC(=O)CNC(=O)[C@@H]3CSSC[C@H](NC(=O)[C@H](CC(C)C)NC(=O)[C@H](CCCCN)NC(=O)[C@H](Cc4ccc(O)cc4)NC2=O)C(=O)N[C@@H](Cc2c[nH]c4ccccc24)C(=O)N2CC[C@H](O)[C@H]2C(=O)N[C@H](C(=O)O)CSSC[C@H](NC(=O)[C@@H](NC(=O)CNC(=O)[C@@H]2CCC(=O)N2)C(C)C)C(=O)N3)cc1` ([pGlu]GVCCGY(Me)YKLCW[Pro(3S-OH)]C-OH; disulfide 4-14, 5-11) it is “Active”.
As for `CC(C)C[C@@H]1NC(=O)CNC(=O)[C@@H]2CSSC[C@H](NC(=O)[C@H](CC(C)C)NC(=O)[C@H](CCCCN)NC1=O)C(=O)N[C@@H](Cc1cnc[nH]1)C(=O)N1CC[C@H](O)[C@H]1C(=O)N[C@H](C(=O)O)CSSC[C@H](NC(=O)[C@@H](NC(=O)CNC(=O)[C@@H]1CCC(=O)N1)C(C)C)C(=O)N2` ([pGlu]GVCCGLKLCH[Pro(3S-OH)]C-OH; disulfide 4-13, 5-10), the entry is “inactive”; as for `CC(C)C[C@H]1CC(=O)N[C@H]2CSSC[C@H](NC(=O)[C@@H](NC(=O)[C@@H](NC(=O)CNC(=O)[C@@H]3CCC(=O)N3)C(C)C)CSSC[C@@H](C(=O)O)NC(=O)[C@@H]3[C@@H](O)CCN3C(=O)[C@H](Cc3cnc[nH]3)NC2=O)C(=O)NCC(=O)N[C@@H](Cc2ccc(O)cc2)C(=O)N[C@@H](CCCCN)C(=O)N1`, “Active”.
For `CC(C)C[C@@H]1NC(=O)[C@H](CCCCN)NC(=O)[C@H](Cc2ccc(O)cc2)NC(=O)CNC(=O)[C@@H]2CSSC[C@H](NC1=O)C(=O)N[C@@H](Cc1ccco1)C(=O)N1CC[C@H](O)[C@H]1C(=O)N[C@H](C(=O)O)CSSC[C@H](NC(=O)[C@@H](NC(=O)CNC(=O)[C@@H]1CCC(=O)N1)C(C)C)C(=O)N2`, the result was Active.
As for `CC(C)C[C@@H]1NC(=O)[C@H](CCCCN)NC(=O)[C@H](Cc2ccc(O)cc2)NC(=O)CNC(=O)[C@@H]2CSSC[C@H](NC1=O)C(=O)N[C@@H](Cc1cccnc1)C(=O)N1CC[C@H](O)[C@H]1C(=O)N[C@H](C(=O)O)CSSC[C@H](NC(=O)[C@@H](NC(=O)CNC(=O)[C@@H]1CCC(=O)N1)C(C)C)C(=O)N2`, the entry is “Active”; as for `CC(C)C[C@@H]1NC(=O)[C@H](CCCCN)NC(=O)[C@H](Cc2ccc(O)cc2)NC(=O)CNC(=O)[C@@H]2CSSC[C@H](NC1=O)C(=O)N[C@@H](Cc1cccc3ccccc13)C(=O)N1CC[C@H](O)[C@H]1C(=O)N[C@H](C(=O)O)CSSC[C@H](NC(=O)[C@@H](NC(=O)CNC(=O)[C@@H]1CCC(=O)N1)C(C)C)C(=O)N2`, “Active”.
Turning to `CC(C)C[C@@H]1NC(=O)[C@H](CCCCN)NC(=O)[C@H](Cc2cccs2)NC(=O)CNC(=O)[C@@H]2CSSC[C@H](NC1=O)C(=O)N[C@@H](Cc1cnc[nH]1)C(=O)N1CC[C@H](O)[C@H]1C(=O)N[C@H](C(=O)O)CSSC[C@H](NC(=O)[C@@H](NC(=O)CNC(=O)[C@@H]1CCC(=O)N1)C(C)C)C(=O)N2`, the result was inactive.
As for `COc1ccc(C[C@@H]2NC(=O)CNC(=O)[C@@H]3CSSC[C@H](NC(=O)[C@H](CC(C)C)NC(=O)[C@H](CCCCN)NC2=O)C(=O)N[C@@H](Cc2cnc[nH]2)C(=O)N2CC[C@H](O)[C@H]2C(=O)N[C@H](C(=O)O)CSSC[C@H](NC(=O)[C@@H](NC(=O)CNC(=O)[C@@H]2CCC(=O)N2)C(C)C)C(=O)N3)cc1`, the entry is “Active”; as for `CC(C)C[C@@H]1NC(=O)[C@H](CCCCN)NC(=O)[C@H](Cc2ccc(O)cc2)NC(=O)CNC(=O)[C@H]2CSSC[C@@H](NC1=O)C(=O)N[C@@H](Cc1cnc[nH]1)C(=O)N1CC[C@H](O)[C@H]1C(=O)N[C@H](C(=O)O)CSSC[C@H](NC(=O)[C@@H](NC(=O)CNC(=O)[C@@H]1CCC(=O)N1)C(C)C)C(=O)N2`, “inactive”.
As for `CC(C)C[C@@H]1NC(=O)[C@H](CCCCN)NC(=O)[C@H](Cc2ccc(O)cc2)NC(=O)CNC(=O)[C@@H]2CSSC[C@H](NC1=O)C(=O)N[C@@H](Cc1cnc[nH]1)C(=O)N1CC[C@H](O)[C@H]1C(=O)N[C@H](C(=O)O)CSSC[C@@H](NC(=O)[C@@H](NC(=O)CNC(=O)[C@@H]1CCC(=O)N1)C(C)C)C(=O)N2`, the entry is “inactive”.
The entry for `CC(C)C[C@@H]1NC(=O)[C@H](CCCCN)NC(=O)[C@H](Cc2ccc(O)cc2)NC(=O)CNC(=O)[C@@H]2CSSC[C@H](NC1=O)C(=O)N[C@@H](Cc1cnc[nH]1)C(=O)N1CC[C@H](O)[C@H]1C(=O)N[C@@H](C(=O)O)CSSC[C@H](NC(=O)[C@@H](NC(=O)CNC(=O)[C@@H]1CCC(=O)N1)C(C)C)C(=O)N2` is “inactive”.
As to `CC(C)[C@H](NC(=O)CNC(=O)[C@@H]1CCC(=O)N1)C(=O)N[C@H]1CSSC[C@@H](C(=O)O)NC(=O)[C@@H]2[C@@H](O)CCN2C(=O)[C@H](Cc2cnc[nH]2)NC(=O)[C@@H]2CSSC[C@H](NC1=O)C(=O)NCC(=O)N[C@@H](Cc1ccc(O)cc1)C(=O)N[C@@H](CCCCN)C(=O)N[C@@H](C1CCCCC1)C(=O)N2`, the outcome was Active.
As for `CC(C)C[C@@H]1NC(=O)[C@H](CCCCN)NC(=O)[C@H]2CCCN2C(=O)CNC(=O)[C@@H]2CSSC[C@H](NC1=O)C(=O)N[C@@H](Cc1cnc[nH]1)C(=O)N1CC[C@H](O)[C@H]1C(=O)N[C@H](C(=O)O)CSSC[C@H](NC(=O)[C@@H](NC(=O)CNC(=O)[C@@H]1CCC(=O)N1)C(C)C)C(=O)N2`, the entry is “inactive”.
